Experimental findings from publication PMC6453127 (Biochimica et biophysica acta. General subjects, 2017) are described below.

Entries after “also recorded” stand apart in the source; their conditions may differ.

For test [1], the target named is T1, Hsp90β (Homo sapiens, UniProt P08238). Kind of test: Competitive displacement of FITC-GA. It is filed as binding. The conditions noted are these: competitor 3 nM to 3 μM; 60 nM Hsp90β, 5 nM FITC-GA.
Another test addresses Hsp70 (Homo sapiens, UniProt P0DMV8). Kind of test: Transcreener ADP Hsp70 ATPase assay. It is filed as biochemical. The settings on record: 0.5 μM Hsp70; up to 200 μM. The essentials: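 Stopped with EDTA stop-and-detect buffer containing ADP² antibody-IRDye QC-1 and 8 nM ADP Alexa594 tracer, 1 h at RT. Endpoint fluorescence intensity read. Three experiments, four-parameter logistic fit.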

The target of another test is His6-Hsp90β CTD (Homo sapiens, UniProt P08238). Put plainly: BS3 crosslinking dimerization/oligomerization assay, His6-Hsp90β CTD. The settings on record: for oligomerization state of His6-Hsp90β CTD (crosslinking): 2 μM protein, BS3 crosslinker. In kind it is biochemical.
In test [2] the target is T1, Hsp90β. Kind of test: Transcreener ADP Hsp90 ATPase assay. In kind it is biochemical.
Test [3] has as its target T2, GST-Hsp90α CTD (Homo sapiens, UniProt P07900). Kind of test: ADH aggregation. It is filed as biochemical. The settings on record: for inhibition of Hsp90 CTD chaperone (anti-aggregation) activity, ADH aggregation assay: 40 μM compound, 500 nM Hsp90 CTD, 55 °C, end point 90 min. The method in brief:
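Reaction: 6.2 μM equine ADH, with or without 500 nM GST-Hsp90α CTD and compound. Aggregation induced at 55 °C, read as absorbance at 360 nm every minute for 90 min. The 90-min endpoint was used, with the mean of ADH alone set to 100%. Three independent experiments.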

The target of another test is GST-Hsp90α NTD (Homo sapiens, UniProt P07900). Kind of test: BS3 crosslinking assay, GST-Hsp90α NTD. In kind it is biochemical. The settings on record: 2 μM protein. The essentials: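 2 μM protein buffer-exchanged into 50 mM NaPO₄ and 150 mM NaCl, then preincubated with compound for 1 h at room temperature. BS3 added at 66–200 μM final for 1 h at RT, then quenched with 50 mM Tris-HCl pH 7.5 for 15 min. Boiled in SDS dye, run on 10% SDS-PAGE, western-blotted and probed with anti-GST antibody.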

In test [4] the target is T2, GST-Hsp90α CTD. Put plainly: ATP-agarose pulldown, Hsp90 CTD. In kind it is binding. The settings on record: 200 μM compound, 6 μM CTD.
In test [5] the target is T2, GST-Hsp90α CTD. Kind of test: BS3 crosslinking assay, GST-Hsp90α CTD. The conditions noted are these: 2 μM protein; NSC145366 10 μM to 100 μM. In kind it is biochemical.
A further test addresses full-length Hsp90α (Homo sapiens, UniProt P07900). Put plainly: BS3 crosslinking assay, full length Hsp90α. In kind it is biochemical. The settings on record: 2 μM protein; BS3 crosslinker. The essentials: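 Full-length Hsp90α used at 2 μM in 50 mM NaPO₄ and 150 mM NaCl, preincubated with compound for 1 h at room temperature. BS3 crosslinker added at 66–200 μM final for 1 h at RT, then quenched with 50 mM Tris-HCl pH 7.5 for 15 min. Analysed by 10% SDS-PAGE and western blot.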

A further test concerns LNCaP cells. Kind of test: Western blot of Hsp90 clients and heat shock proteins in LNCaP cells. It is filed as cell-based. The conditions noted are these: 48 h. The essentials: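 ATCC LNCaP cells kept in ATCC-recommended medium, authenticated and used within 20 passages. Cells treated for 48 h, trypsinised, PBS-washed and lysed in RIPA with protease inhibitors, 1 mM PMSF, 0.1% Triton X-100 and 1 mM DTT. Protein measured by Bradford before western blot. Band intensities of treated samples expressed as percentage of vehicle.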
In general terms: Immunoblotting shows a protein as a band on a membrane.

In the next test the target is GST-Hsp90α CTD (626–732) (Homo sapiens, UniProt P07900). Kind of test: DARTs assay with GST-Hsp90α CTD. The conditions noted are these: 200 μM compound. In kind it is binding.

T1 sequence (P08238 whole entry): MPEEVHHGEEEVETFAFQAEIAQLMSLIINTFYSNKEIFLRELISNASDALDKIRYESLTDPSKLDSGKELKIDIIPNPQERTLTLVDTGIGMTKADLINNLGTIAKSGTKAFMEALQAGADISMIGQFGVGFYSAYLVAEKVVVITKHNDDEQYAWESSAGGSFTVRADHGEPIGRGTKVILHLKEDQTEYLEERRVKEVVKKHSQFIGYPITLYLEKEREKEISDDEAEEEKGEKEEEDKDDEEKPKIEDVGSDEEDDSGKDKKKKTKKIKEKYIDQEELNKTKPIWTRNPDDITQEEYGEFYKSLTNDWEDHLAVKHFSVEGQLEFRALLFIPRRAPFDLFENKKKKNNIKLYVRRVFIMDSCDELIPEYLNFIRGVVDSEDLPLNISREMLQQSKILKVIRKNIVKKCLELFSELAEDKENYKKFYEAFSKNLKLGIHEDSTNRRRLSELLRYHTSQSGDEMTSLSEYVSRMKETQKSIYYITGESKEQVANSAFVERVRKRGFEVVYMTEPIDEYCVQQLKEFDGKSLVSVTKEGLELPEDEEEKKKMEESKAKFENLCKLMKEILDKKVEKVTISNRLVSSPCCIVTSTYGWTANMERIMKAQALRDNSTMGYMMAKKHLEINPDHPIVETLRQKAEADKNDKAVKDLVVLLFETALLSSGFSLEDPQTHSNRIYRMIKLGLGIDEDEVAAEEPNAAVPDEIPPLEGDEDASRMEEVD
His6-Hsp90β CTD, sequence (P08238 530-724): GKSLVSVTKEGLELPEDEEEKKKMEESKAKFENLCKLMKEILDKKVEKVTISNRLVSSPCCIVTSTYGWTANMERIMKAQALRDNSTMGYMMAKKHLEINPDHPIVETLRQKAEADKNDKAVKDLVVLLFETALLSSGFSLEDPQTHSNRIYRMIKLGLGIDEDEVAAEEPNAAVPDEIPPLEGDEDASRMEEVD
Hsp70, sequence (P0DMV8 whole entry): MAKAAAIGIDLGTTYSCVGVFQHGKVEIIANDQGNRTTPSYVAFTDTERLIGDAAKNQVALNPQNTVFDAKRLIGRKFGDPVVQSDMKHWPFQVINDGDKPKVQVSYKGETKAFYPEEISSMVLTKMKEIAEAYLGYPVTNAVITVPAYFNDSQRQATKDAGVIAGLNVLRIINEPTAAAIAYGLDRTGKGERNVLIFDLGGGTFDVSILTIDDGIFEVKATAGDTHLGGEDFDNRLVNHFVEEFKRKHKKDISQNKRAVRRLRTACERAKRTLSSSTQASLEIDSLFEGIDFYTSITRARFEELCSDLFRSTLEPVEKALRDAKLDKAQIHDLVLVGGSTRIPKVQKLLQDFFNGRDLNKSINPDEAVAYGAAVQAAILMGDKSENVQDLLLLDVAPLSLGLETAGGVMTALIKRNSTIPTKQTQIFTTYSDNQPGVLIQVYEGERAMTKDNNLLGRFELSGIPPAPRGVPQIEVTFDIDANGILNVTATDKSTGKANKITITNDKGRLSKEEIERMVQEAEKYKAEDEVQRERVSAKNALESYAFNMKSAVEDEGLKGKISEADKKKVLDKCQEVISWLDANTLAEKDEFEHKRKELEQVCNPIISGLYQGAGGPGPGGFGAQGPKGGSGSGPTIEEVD

For `CCNC(=O)c1noc(-c2cc(C(C)C)c(O)cc2O)c1-c1ccc(CN2CCOCC2)cc1` [AUY922], the “competition with FITC-GA binding to Hsp90β” value at Hsp90β [1] is listed as “compete with fluorescently labeled GA”.

As for `C=CCNC1=C2C[C@@H](C)C[C@H](OC)[C@H](O)[C@@H](C)/C=C(\C)[C@H](OC(N)=O)[C@@H](OC)/C=C\C=C(/C)C(=O)NC(=CC1=O)C2=O` [Analog 17-AAG, reference compound], on Hsp70, the “inhibition of Hsp70 ATPase function” value is reported as “no effect on Hsp70 ATPase function”.

Regarding `CC(C)(c1ccc(OCC(O)CN2CCOCC2)cc1)c1ccc(OCC(O)CN2CCOCC2)cc1` (stereo not shown) [Analog A1, 3,3’-((propane-2,2-diylbis(4,1-phenylene))bis(oxy))bis(1-mor-pholinopropan-2-ol)], the “oligomerization state of His6-Hsp90β CTD (crosslinking)” value on His6-Hsp90β CTD is “CTD monomer band was eliminated”.

With `CN1CCN(CC(O)COc2ccc(C(C)(C)c3ccc(OCC(O)CN4CCN(C)CC4)cc3)cc2)CC1` (stereo not shown) [Analog A2, 3,3’-((propane-2,2-diylbis(4,1-phenylene))bis(oxy))bis(1-(4-methylpiperazin-1-yl)propan-2-ol)], on His6-Hsp90β CTD, the “oligomerization state of His6-Hsp90β CTD (crosslinking)” value is on record as “CTD monomer band was eliminated”. Moreover, on Hsp90β [2], the 50% inhibitory concentration (IC50) – broadly, the midpoint of a concentration-inhibition curve – was around 216 µM.

On to `CC(C)(c1ccc(OCC(O)CNCc2ccco2)cc1)c1ccc(OCC(O)CNCc2ccco2)cc1` (stereo not shown) [Analog A3, 3,3’-((propane-2,2-diylbis(4,1-phenylene))bis(oxy))bis(1-((fur-an-2-ylmethyl)amino)propan-2-ol)], for which the “oligomerization state of His6-Hsp90β CTD (crosslinking)” value on His6-Hsp90β CTD is given as “oligomer formation was completely inhibited”. For the same molecule, the “disruption of CTD dimer formation compared with Cm A1” value on His6-Hsp90β CTD (His6-Hsp90β CTD, 200 μM BS3 (Fig. S10)) is given as “disrupt dimer formation more efficiently than Cm A1”.

For the molecule `CC(C)CNCC(O)COc1ccc(C(C)(C)c2ccc(OCC(O)CNCC(C)C)cc2)cc1` (stereo not shown) [Analog A8, 3,3’-((propane-2,2-diylbis(4,1-phenylene))bis(oxy))bis(1-(iso-butylamino)propan-2-ol)], the “oligomerization state of His6-Hsp90β CTD (crosslinking)” value on His6-Hsp90β CTD is “CTD monomer band was eliminated”. Also, the IC50 on Hsp90β [2] is around 262 µM.

In the case of `CC(C)(c1ccc(OCC2CO2)cc1)c1ccc(OCC2CO2)cc1` (stereo not shown) [BADGE, bisphenol A diglycidyl ether], the “inhibition of Hsp90 CTD chaperone (anti-aggregation) activity, ADH aggregation assay” value against GST-Hsp90α CTD [3] is reported as “slight inhibition”.

Regarding `CC(C)(c1ccc(O)cc1)c1ccc(O)cc1` [BPA, Bisphenol A], the “IC50, Hsp90β ATPase function” value against Hsp90β [2] (0.5 μM Hsp90β, 250 μM ATP, 37 °C 30 min) is “does not have a measurable IC50”. The “inhibition of Hsp90 CTD chaperone (anti-aggregation) activity, ADH aggregation assay” value against GST-Hsp90α CTD [3] is reported as “did not exhibit inhibition; also recorded: Minimal inhibition”.

For `CO[C@H]1[C@H](OC(=O)c2ccc(C)[nH]2)[C@H](O)[C@@H](Oc2ccc3c(O)c(NC(=O)c4c[nH]c(C(=O)Nc5c(O)c6ccc(O[C@H]7OC(C)(C)[C@@H](OC)[C@H](OC(=O)c8ccc(C)[nH]8)[C@@H]7O)c(C)c6oc5=O)c4C)c(=O)oc3c2C)OC1(C)C` [Cm A1, coumermycin A1, reference compound], the “oligomerization of GST-Hsp90α NTD (crosslinking)” value on GST-Hsp90α NTD is reported as “appears to decrease oligomerization of the NTD”. For the same molecule, the “oligomerization state of His6-Hsp90β CTD (crosslinking)” value on His6-Hsp90β CTD was “increases the level of monomeric Hsp90 CTD”. Further, the “inhibition of CTD binding to ATP-agarose” value at GST-Hsp90α CTD [4] was “inhibits CTD binding to ATP”. Besides, on GST-Hsp90α CTD [5], the “oligomerization state of GST-Hsp90α CTD (crosslinking)” value is on record as “increases the level of CTD monomers”. Further, the “oligomerization state of full-length Hsp90α (crosslinking)” value on full-length Hsp90α is “slightly increases the monomer level of full-length Hsp90α”. Moreover, the “increase in ADH aggregation” value on GST-Hsp90α CTD [3] (50 μM, positive control) is ~ 40%.

With `COC1=C2C[C@@H](C)C[C@H](OC)[C@H](O)[C@@H](C)/C=C(\C)[C@H](OC(N)=O)[C@@H](OC)/C=C\C=C(/C)C(=O)NC(=CC1=O)C2=O` [GA, geldanamycin, reference compound], the “induction of classical heat shock response (Hsp70, Hsp27, Hsp40)” value in the test on LNCaP cells is reported as “did induce the classical heat shock response”. Also, the “BRCA1 expression level compared to DMSO” value with LNCaP cells (GA control) turned out to be 9%. Also, at Hsp90β [1], the “competition with FITC-GA binding to Hsp90β” value is “compete with fluorescently labeled GA”.

For the molecule `CO[C@@H]1[C@@H](O)[C@@H](O)[C@H](Oc2ccc3cc(NC(C)=O)c(=O)oc3c2C)OC1(C)C` [KU-32, reference compound], on GST-Hsp90α CTD (626–732), the “protection of Hsp90 CTD from pronase degradation (DARTs)” value is listed as “protects the Hsp90 CTD from pronase degradation at levels comparable”.
